Assay results published in ChEMBL document CHEMBL1144610, “High-affinity carbamate analogues of morphinan at opioid receptors” (Bioorg Med Chem Lett, 2007).
Calls of active or inactive are those of the source. No cut-off for these calls is given here.

Experiments:
[1] = Displacement of [3H]naltrindole from human delta opioid receptors expressed in CHO cell membrane
[2] = target: T1, Mu-type opioid receptor (Homo sapiens, UniProt P35372); assay: Displacement of [3H]DAMGO from human mu opioid receptors expressed in CHO cell membrane
T1 sequence (P35372 whole entry): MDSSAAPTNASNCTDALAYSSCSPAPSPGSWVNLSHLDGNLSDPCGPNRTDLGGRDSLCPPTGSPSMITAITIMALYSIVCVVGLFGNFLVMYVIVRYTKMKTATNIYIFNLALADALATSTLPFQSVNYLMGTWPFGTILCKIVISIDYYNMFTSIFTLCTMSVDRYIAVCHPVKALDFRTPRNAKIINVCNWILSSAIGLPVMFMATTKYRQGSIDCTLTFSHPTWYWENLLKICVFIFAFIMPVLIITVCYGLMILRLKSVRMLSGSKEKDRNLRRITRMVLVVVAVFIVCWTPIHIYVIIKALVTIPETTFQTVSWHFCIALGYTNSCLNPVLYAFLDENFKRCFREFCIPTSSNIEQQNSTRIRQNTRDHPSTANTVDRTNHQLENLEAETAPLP

[3] = target: T2, Kappa-type opioid receptor (Homo sapiens, UniProt P41145); assay: Displacement of [3H]U-69593 from human kappa opioid receptors expressed in CHO cell membrane
T2 sequence (P41145 whole entry): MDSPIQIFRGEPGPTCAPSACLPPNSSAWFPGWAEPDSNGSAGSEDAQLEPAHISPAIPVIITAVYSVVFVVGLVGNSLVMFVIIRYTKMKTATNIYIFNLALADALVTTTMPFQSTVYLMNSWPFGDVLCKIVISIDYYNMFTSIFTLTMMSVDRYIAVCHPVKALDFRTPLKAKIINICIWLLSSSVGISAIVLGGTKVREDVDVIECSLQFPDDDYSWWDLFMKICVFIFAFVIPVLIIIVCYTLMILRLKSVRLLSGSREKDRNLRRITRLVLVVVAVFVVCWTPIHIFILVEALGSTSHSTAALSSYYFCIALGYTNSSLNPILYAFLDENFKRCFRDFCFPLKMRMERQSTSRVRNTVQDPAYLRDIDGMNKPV

[4] = target: Delta-type opioid receptor (Homo sapiens, UniProt P41143); assay: Displacement of [3H]naltrindole from human delta opioid receptors expressed in CHO cell membrane
Delta-type opioid receptor, sequence (P41143 whole entry): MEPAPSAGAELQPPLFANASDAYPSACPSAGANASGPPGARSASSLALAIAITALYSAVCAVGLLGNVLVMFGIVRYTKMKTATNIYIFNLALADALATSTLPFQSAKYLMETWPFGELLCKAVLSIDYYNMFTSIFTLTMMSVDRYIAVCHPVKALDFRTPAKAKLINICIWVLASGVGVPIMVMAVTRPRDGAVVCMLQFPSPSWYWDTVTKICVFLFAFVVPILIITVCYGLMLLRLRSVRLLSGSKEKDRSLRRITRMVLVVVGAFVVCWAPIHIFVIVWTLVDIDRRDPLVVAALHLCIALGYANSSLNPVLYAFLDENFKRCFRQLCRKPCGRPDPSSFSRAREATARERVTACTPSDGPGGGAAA

[5] = target: Opioid receptors; mu & kappa (Homo sapiens) (UniProt P41145+P35372); assay: Selectivity for kappa opioid receptor over mu opioid receptor expressed in CHO cells; format: cell-based
Opioid receptors; mu & kappa (Homo sapiens), sequence (P35372 whole entry, looked up): as the sequence (P35372 whole entry) above
Opioid receptors; mu & kappa (Homo sapiens), sequence (P41145 whole entry, looked up): as the sequence (P41145 whole entry) above

[6] = target: Opioid receptors; delta & kappa (Homo sapiens) (UniProt P41145+P41143); assay: Selectivity for kappa opioid receptor over delta opioid receptor; format: protein assay
Opioid receptors; delta & kappa (Homo sapiens), sequence (P41143 whole entry, looked up): as the sequence (P41143 whole entry) above
Opioid receptors; delta & kappa (Homo sapiens), sequence (P41145 whole entry, looked up): as the sequence (P41145 whole entry) above

[7] = target: T2, Kappa-type opioid receptor; assay: Agonist activity at human opioid kappa receptor expressed in CHO cells assessed as maximal stimulation of [35S]GTP-gamma-S binding relative to control; format: functional, cell-based
Outline: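 CHO cell membranes stably expressing only the human κ opioid receptor were incubated with varying concentrations of each compound. Stimulation of [35S]GTPγS binding was measured, and maximal stimulation was taken as Emax.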

[8] = target: T2, Kappa-type opioid receptor; assay: Agonist activity at huma kappa opioid receptor expressed in CHO cells assessed as […] of [35S]GTP-gamma-S binding; format: functional, cell-based
[9] = target: T1, Mu-type opioid receptor; assay: Agonist activity at human mu opioid receptor expressed in CHO cells assessed as maximal stimulation of [35S]GTP-gamma-S binding; format: functional, cell-based
[10] = target: T1, Mu-type opioid receptor; assay: Antagonist activity at human mu opioid receptor expressed in CHO cells assessed as DAMGO-stimulated [35S]GTP-gamma-S binding; format: functional, cell-based

| Compound | Ki [1] | Ki [2] | Ki [3] | Ki [4] | Ratio Ki [5] | Ratio Ki [6] | Emax [7] | EC50 [8] | EC50 [9] | Emax [9] | IC50 [10] | Imax [10] | Activity [10] |
| --- | --- | --- | --- | --- | --- | --- | --- | --- | --- | --- | --- | --- | --- |
| Oc1ccc2c(c1)[C@@]13CCCC[C@H]1[C@@H](C2)N(CC1CC1)CC3 [CYCLORPHAN] | 1.9 nM |  |  |  |  |  |  |  |  |  |  |  |  |
| O=C(Nc1ccccc1)Oc1ccc2c(c1)C13CCCCC1C(C2)N(CC1CCC1)CC3 (single isomer, unassigned; (-)) |  | 0.12 nM | 0.051 nM | 3.9 nM | 2 | 76 | 74% | 2.2 nM | 1.3 nM | 80% | 22 nM | 37% |  |
| CNC(=O)Oc1ccc2c(c1)C13CCCCC1C(C2)N(CC1CC1)CC3 (single isomer, unassigned; (-)) |  | 5.3 nM | 3.4 nM | 42 nM | 1.6 | 12 | 78% | 16 nM | 14 nM | 44% |  |  |  |
| CNC(=O)Oc1ccc2c(c1)C13CCCCC1C(C2)N(C)CC3 (stereo not given) |  | 1.4 nM | 3.3 nM | 53 nM | 0.4 | 16 | 96% | 29 nM | 50 nM | 71% |  |  |  |
| O=C(NCc1ccccc1)Oc1ccc2c(c1)C13CCCCC1C(C2)N(CC1CC1)CC3 (single isomer, unassigned; (-)) |  | 0.3 nM | 0.14 nM | 2.7 nM | 2 | 20 | 130% | 1.1 nM | 2.2 nM | 39% | 16 nM | 71% |  |
| CNC(=O)Oc1ccc2c(c1)C13CCCCC1C(C2)N(CC1CCC1)CC3 (single isomer, unassigned; (-)) |  | 1.2 nM | 0.81 nM | 30 nM | 1.5 | 37 | 88% | 9.6 nM | 11 nM | 60% |  |  |  |
| O=C(NCc1ccccc1)Oc1ccc2c(c1)C13CCCCC1C(C2)N(CC1CCC1)CC3 (single isomer, unassigned; (-)) |  | 0.7 nM | 0.3 nM | 15 nM | 0.4 | 50 | 110% | 4.7 nM | 7.1 nM | 54% | 260 nM | 50% |  |
| Oc1ccc2c(c1)[C@@]13CCCC[C@H]1[C@@H](C2)N(CC1CCC1)CC3 [BUTORPHAN] | 5.9 nM |  |  |  |  |  |  |  |  |  |  |  |  |
| CCNC(=O)Oc1ccc2c(c1)C13CCCCC1C(C2)N(C)CC3 (stereo not given) |  | 4.8 nM | 36 nM | 78 nM | 0.1 | 2 |  |  |  |  |  |  |  |
| CCNC(=O)Oc1ccc2c(c1)C13CCCCC1C(C2)N(CC1CCC1)CC3 (stereo not given) |  | 3.7 nM | 4.3 nM | 27 nM | 0.9 | 6 | 61% | 23 nM | 39 nM | 32% |  | 33% | inactive |
| CCNC(=O)Oc1ccc2c(c1)C13CCCCC1C(C2)N(CC1CC1)CC3 (single isomer, unassigned; (-)) |  | 0.29 nM | 0.14 nM | 2.8 nM | 2 | 20 | 140% | 1.2 nM | 2.4 nM | 40% | 10 nM | 68% |  |
| O=C(Nc1ccccc1)Oc1ccc2c(c1)C13CCCCC1C(C2)N(CC1CC1)CC3 (stereo not given) |  | 0.11 nM | 0.046 nM | 1.6 nM | 2.4 | 35 | 120% | 0.38 nM | 0.44 nM | 39% | 6.4 nM | 70% |  |
